Assay results reported in ChEMBL document CHEMBL1156961, “Inhibition of Escherichia coli glycosyltransferase MurG and Mycobacterium tuberculosis Gal transferase by uridine-linked transition state mimics” (Bioorg Med Chem, 2010).
The source made the active and inactive calls. No cut-off for these calls is given here.

Test system: not listed separately
Test: Inhibition of Escherichia coli recombinant C terminal His-tagged MurG expressed in Escherichia coli C43 assessed as inhibition of [3H]UDPGlc labelled lipid intermediate 2 formation over 15 mins by scintillation counting
With COc1ccccc1[C@H]1N[C@@](C)(C(=O)N2CCC[C@H]2C(=O)NC[C@H]2O[C@@H](n3ccc(=O)[nH]c3=O)[C@H](O)[C@@H]2O)[C@H]2C(=O)NC(=O)[C@@H]12 the IC50 was > 5 mM. With COC(=O)[C@H]1[C@@H](c2ccccc2OC)N[C@@](C)(C(=O)NCC(=O)NC[C@H]2O[C@@H](n3ccc(=O)[nH]c3=O)[C@H](O)[C@@H]2O)[C@@H]1C(=O)OC (mixture of isomers) the IC50 was > 5 mM. COC(=O)[C@@H]1[C@@H]2C(=O)N(CC(=O)NC[C@H]3O[C@@H](n4ccc(=O)[nH]c4=O)[C@H](O)[C@@H]3O)C(=O)[C@@H]2N[C@@H]1c1ccc(OC)c(OC)c1 showed an IC50 of 4 mM.

Test system: Escherichia coli
Test: Antibacterial activity against Escherichia coli BL21 at 100 ug/ml after 24 hrs
Format: functional, organism-based
Outline: (§1)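 LB broth culture grown overnight at 37 °C from a single colony, diluted to 2% in fresh LB and mixed 1:1 with sterile aqueous compound (200 μg/ml or 1 mg/ml solution) or water. Incubated at 37 °C, growth followed by OD595 at 3, 6 and 24 h.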
With COc1ccccc1[C@H]1N[C@@](C)(C(=O)NCC(=O)NC[C@H]2O[C@@H](n3ccc(=O)[nH]c3=O)[C@H](O)[C@@H]2O)[C@H]2C(=O)N(c3ccccc3)C(=O)[C@@H]12 (mixture of isomers) the Activity was “inactive”.

Test system: Bacillus subtilis
Test: Antibacterial activity against Bacillus subtilis W23 at 100 ug/ml after 24 hrs
Format: functional, organism-based
Outline: as §1
With COc1ccccc1[C@H]1N[C@@](C)(C(=O)NCC(=O)NC[C@H]2O[C@@H](n3ccc(=O)[nH]c3=O)[C@H](O)[C@@H]2O)[C@H]2C(=O)N(c3ccccc3)C(=O)[C@@H]12 (mixture of isomers) the Activity was “inactive”.

Test system: Pseudomonas putida
Test: Antibacterial activity against Pseudomonas putida ATCC 33015 at 100 ug/ml after 24 hrs
Format: functional, organism-based
Outline: as §1
With COc1ccccc1[C@H]1N[C@@](C)(C(=O)NCC(=O)NC[C@H]2O[C@@H](n3ccc(=O)[nH]c3=O)[C@H](O)[C@@H]2O)[C@H]2C(=O)N(c3ccccc3)C(=O)[C@@H]12 (mixture of isomers) the Activity was “inactive”.

Target: T1, Galactofuranosyltransferase GlfT2 (Mycobacterium tuberculosis) (UniProt O53585)
T1 sequence (whole entry): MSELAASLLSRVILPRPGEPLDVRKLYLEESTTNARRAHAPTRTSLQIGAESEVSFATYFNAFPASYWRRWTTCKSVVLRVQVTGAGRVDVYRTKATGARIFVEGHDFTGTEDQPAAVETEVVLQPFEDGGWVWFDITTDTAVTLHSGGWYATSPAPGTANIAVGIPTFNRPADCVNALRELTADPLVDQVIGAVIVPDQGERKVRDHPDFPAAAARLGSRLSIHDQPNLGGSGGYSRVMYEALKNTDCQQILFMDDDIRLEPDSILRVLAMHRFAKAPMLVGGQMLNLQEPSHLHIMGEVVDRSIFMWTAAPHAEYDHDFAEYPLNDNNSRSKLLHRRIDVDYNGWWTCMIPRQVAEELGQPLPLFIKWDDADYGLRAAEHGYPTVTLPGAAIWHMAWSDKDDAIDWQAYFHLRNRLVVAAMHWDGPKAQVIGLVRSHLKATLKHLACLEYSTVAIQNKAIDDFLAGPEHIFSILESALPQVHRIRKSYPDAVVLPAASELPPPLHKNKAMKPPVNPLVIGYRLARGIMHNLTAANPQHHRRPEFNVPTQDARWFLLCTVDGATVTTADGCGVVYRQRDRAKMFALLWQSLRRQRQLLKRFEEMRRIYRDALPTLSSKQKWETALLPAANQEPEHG
Test: Inhibition of Mycobacterium tuberculosis GlfT2 assessed as incorporation of [14C]Gal at 1 mM by scintillation counting
With COc1ccccc1[C@H]1N[C@@](C)(COC(=O)CC(=O)OC[C@H]2O[C@@H](n3ccc(=O)[nH]c3=O)[C@H](O)[C@@H]2O)[C@H]2C(=O)N(c3ccccc3)C(=O)[C@@H]12 the inhibition was 0%. For C[C@@]1(C(=O)NCC(=O)NC[C@H]2O[C@@H](n3ccc(=O)[nH]c3=O)[C@H](O)[C@@H]2O)N[C@H]([C@H](O)CO)[C@@H]2C(=O)N(c3ccccc3)C(=O)[C@@H]21, the inhibition was 0%. COC(=O)[C@H]1[C@@H](c2ccccc2OC)N[C@@](C)(C(=O)N2CCC[C@H]2C(=O)NC[C@H]2O[C@@H](n3ccc(=O)[nH]c3=O)[C@H](O)[C@@H]2O)[C@H]1C(=O)OC showed an inhibition of 0%. Compound COC(=O)[C@H]1[C@@H](c2ccccc2OC)N[C@@](C)(C(=O)N2CCC[C@H]2C(=O)NC[C@H]2O[C@@H](n3ccc(=O)[nH]c3=O)[C@H](O)[C@@H]2O)[C@@H]1C(=O)OC (mixture of isomers) has an inhibition of 0%. COC(=O)[C@@H]1[C@@H]2C(=O)N(CC(=O)NC[C@H]3O[C@@H](n4ccc(=O)[nH]c4=O)[C@H](O)[C@@H]3O)C(=O)[C@@H]2N[C@@H]1c1ccccc1OC gave an inhibition of 0%. With COC(=O)[C@@H]1[C@H]2C(=O)N(CC(=O)NC[C@H]3O[C@@H](n4ccc(=O)[nH]c4=O)[C@H](O)[C@@H]3O)C(=O)[C@@H]2N[C@@H]1c1ccccc1OC the inhibition was 0%. In the case of COc1cccc([C@H]2N[C@@](C)(C(=O)NCC(=O)NC[C@H]3O[C@@H](n4ccc(=O)[nH]c4=O)[C@H](O)[C@@H]3O)[C@H]3C(=O)N(c4ccccc4)C(=O)[C@@H]23)c1OC, the inhibition is reported as 0%. COC(=O)[C@H]1[C@@H](c2ccccc2OC)N[C@@](C)(C(=O)NCC(=O)NC[C@H]2O[C@@H](n3ccc(=O)[nH]c3=O)[C@H](O)[C@@H]2O)[C@@H]1C(=O)OC (mixture of isomers) gave an inhibition of 0%. For COc1ccccc1[C@H]1N[C@@](C)(C(=O)NCC(=O)NC[C@H]2O[C@@H](n3ccc(=O)[nH]c3=O)[C@H](O)[C@@H]2O)[C@H]2C(=O)N(c3ccccc3)C(=O)[C@@H]12 (mixture of isomers), the inhibition was 0%. In the case of COC(=O)[C@@H]1[C@@H]2C(=O)N(CC(=O)NC[C@H]3O[C@@H](n4ccc(=O)[nH]c4=O)[C@H](O)[C@@H]3O)C(=O)[C@@H]2N[C@@H]1c1ccc(OC)c(OC)c1, the inhibition is reported as 0%. In the case of COC(=O)[C@@H]1[C@@H]2C(=O)N(CC(=O)NC[C@H]3O[C@@H](n4ccc(=O)[nH]c4=O)[C@H](O)[C@@H]3O)C(=O)[C@@H]2N[C@@H]1c1ccccc1, the inhibition is reported as 80%. With COc1ccccc1[C@H]1N[C@@](C)(COC(=O)CCC(=O)OC[C@H]2O[C@@H](n3ccc(=O)[nH]c3=O)[C@H](O)[C@@H]2O)[C@H]2C(=O)N(c3ccccc3)C(=O)[C@@H]12 (mixture of isomers) the inhibition was 0%.

Test system: Escherichia coli
Test: Inhibition of Escherichia coli recombinant C terminal His-tagged MurG expressed in Escherichia coli C43 assessed as inhibition of […] labelled lipid intermediate 2 formation at 1 mM over 15 mins by scintillation counting
Compound COC(=O)[C@@H]1[C@@H]2C(=O)N(CC(=O)NC[C@H]3O[C@@H](n4ccc(=O)[nH]c4=O)[C@H](O)[C@@H]3O)C(=O)[C@@H]2N[C@@H]1c1cccc(OC)c1OC has an inhibition of 0%. COC(=O)[C@@H]1[C@@H]2C(=O)N(CC(=O)NC[C@H]3O[C@@H](n4ccc(=O)[nH]c4=O)[C@H](O)[C@@H]3O)C(=O)[C@@H]2N[C@@H]1c1ccccc1OC gave an inhibition of 0%. Compound COC(=O)[C@@H]1[C@H]2C(=O)N(CC(=O)NC[C@H]3O[C@@H](n4ccc(=O)[nH]c4=O)[C@H](O)[C@@H]3O)C(=O)[C@@H]2N[C@@H]1c1ccccc1OC has an inhibition of 22%. With COC(=O)[C@@H]1[C@@H]2C(=O)N(CC(=O)NC[C@H]3O[C@@H](n4ccc(=O)[nH]c4=O)[C@H](O)[C@@H]3O)C(=O)[C@@H]2N[C@@H]1c1ccccc1 the inhibition was 0%.
